# According to ChEMBL document CHEMBL1131131, “Structure-based design of beta-lactamase inhibitors. 2. Synthesis and evaluation of bridged sulfactams and oxamazins” (J Med Chem, 1998):
# What was measured:
# [1] = tested on: Pseudomonas aeruginosa; experiment: Minimum inhibitory concentration against the strains of Pseudomonas aeruginosa that produce the beta-lactamases; assay type: functional
# Summary of the method: (§1)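 Agar dilution on Mueller-Hinton agar with twofold serial dilutions of the compound or combination. About 10⁴ organisms were spotted with a multipoint inoculator. Plates were incubated for 18 h at 35 °C. MIC was taken as the lowest concentration preventing visible growth.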
# [2] = tested on: Citrobacter freundii; experiment: Minimum inhibitory concentration against the strain Citrobacter freundii 1982 that produce the beta-lactamases; assay type: functional; summary of the method: as §1
# [3] = tested on: Escherichia coli; experiment: Minimum inhibitory concentration against the strains of Escherichia coli that produce the beta-lactamases; assay type: functional; summary of the method: as §1
# [4] = Kinetic parameter was determined
MIC [1],MIC [2],MIC [3],Structure (SMILES),Koff [4],Kon [4],Ks [4]
4 µg/mL,0.25 µg/mL,16 µg/mL,NC(=O)c1ccc(NC(=O)N2CC[C@@H]3[C@H]2C(=O)N3S(=O)(=O)O)cc1,,,
128 µg/mL,1 µg/mL,8 µg/mL,NC(=O)c1ccc(NC(=O)N2CCC3C2C(=O)N3OS(=O)(=O)[O-])cc1.[Na+] (stereo not given),,,
> 16 µg/mL,> 16 µg/mL,> 16 µg/mL,CC(C)(C)OC(=O)N1CCC2C1C(=O)N2OCC(=O)OCc1ccccc1 (stereo not given),,,
32 µg/mL,4 µg/mL,4 µg/mL,CC(C)(C)OC(=O)N1CCC2C1C(=O)N2OS(=O)(=O)[O-].[Na+] (stereo not given),0.12 s⁻¹,20 s⁻¹,600 µM

Structure (SMILES),MIC [1],MIC [2],MIC [3],Koff [4],Kon [4],Ks [4]
CC(C)(C)OC(=O)N1CC[C@@H]2[C@H]1C(=O)N2S(=O)(=O)O,8 µg/mL,,16 µg/mL,< 8e-07 s⁻¹,12.5 s⁻¹,127 µM
